# Results taken from PubChem BioAssay AID602403 (The Scripps Research Institute Molecular Screening Center, 2012).
# A number with no mark means an inactive call.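 How the source made its calls: active means inhibition of the enzyme-probe labelling of at least 50% at one fixed dose; inactive means inhibition below 50%.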
# Target: Diacylglycerol lipase-alpha (Mus musculus) (UniProt Q6WQJ1)
# Experiment: mouse DAGLa inhibition, late-stage follow-up, selectivity assay for DAGLb inhibitor project, biochemical, gel-based competitive ABPP, recombinant, fluorescence (AID 602403)
# Conditions: HEK293T membrane mouse DAGLa, at 0.4 µM, active compounds read high
# Outline: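 Assay system – membrane proteome of 293T HEK cells transiently overexpressing mouse DAGLa · Medium – Dulbecco's phosphate-buffered saline (DPBS) · Also added – HT-01 probe, 1 µM · Timing – compound pre-incubation 30 min, probe labeling 30 min, both 37 °C · Technique – in-gel fluorescence after SDS-PAGE · Measure – % inhibition from band IOD · Benchmarks – DMSO high, blank-gel background low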
# Diacylglycerol lipase-alpha (Mus musculus), sequence (Q6WQJ1 whole entry, looked up): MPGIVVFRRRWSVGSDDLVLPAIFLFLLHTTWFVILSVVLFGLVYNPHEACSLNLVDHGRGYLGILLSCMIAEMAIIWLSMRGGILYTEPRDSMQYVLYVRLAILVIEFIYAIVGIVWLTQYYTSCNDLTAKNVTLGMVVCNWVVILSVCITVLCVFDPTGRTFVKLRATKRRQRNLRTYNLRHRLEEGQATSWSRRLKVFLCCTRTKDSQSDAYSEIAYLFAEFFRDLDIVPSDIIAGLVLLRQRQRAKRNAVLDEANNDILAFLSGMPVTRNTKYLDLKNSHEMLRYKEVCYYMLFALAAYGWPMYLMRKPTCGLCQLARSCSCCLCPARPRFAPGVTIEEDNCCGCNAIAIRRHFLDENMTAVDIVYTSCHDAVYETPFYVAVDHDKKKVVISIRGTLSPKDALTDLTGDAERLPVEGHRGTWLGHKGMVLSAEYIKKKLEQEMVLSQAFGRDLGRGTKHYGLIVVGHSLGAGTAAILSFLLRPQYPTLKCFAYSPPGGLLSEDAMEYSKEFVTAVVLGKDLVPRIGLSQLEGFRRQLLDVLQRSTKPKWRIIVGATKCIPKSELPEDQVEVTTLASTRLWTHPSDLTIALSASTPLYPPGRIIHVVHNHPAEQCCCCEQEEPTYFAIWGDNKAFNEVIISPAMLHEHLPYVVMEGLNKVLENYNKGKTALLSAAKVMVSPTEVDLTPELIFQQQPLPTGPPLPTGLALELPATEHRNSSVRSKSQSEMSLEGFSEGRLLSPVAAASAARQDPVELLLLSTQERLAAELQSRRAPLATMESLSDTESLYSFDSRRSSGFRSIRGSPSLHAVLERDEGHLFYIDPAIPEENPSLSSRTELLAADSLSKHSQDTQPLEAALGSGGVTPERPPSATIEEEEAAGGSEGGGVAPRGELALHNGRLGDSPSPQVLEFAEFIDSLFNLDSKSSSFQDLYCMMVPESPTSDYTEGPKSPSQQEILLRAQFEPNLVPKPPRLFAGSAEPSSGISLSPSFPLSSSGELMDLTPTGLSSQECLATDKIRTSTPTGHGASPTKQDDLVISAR
smiles,measurement,value
O=C(N1CCCCC1Cc1ccccc1)n1cc(-c2ccc(-c3ccccc3)cc2)nn1 (stereo unspecified),inhibition,40%
